The text below walks through data of PMC12272722 (RSC Medicinal Chemistry, 2025).

≈ marks a conversion by molar mass, not a printed value.

The test system of data set [1] is Trichophyton rubrum LM 237. As to the kind of experiment: MIC99 by broth microdilution. The data set is classed as cell-based. The conditions noted are these: LM237, 168 h, read-out: MIC99 T. rubrum. An outline of the steps: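 T. rubrum was cultured on Sabouraud dextrose agar at 27 °C for one week. Actively growing mycelium was collected into sterile distilled water with broken coverslips as inoculum. Test compound in 5% aqueous DMSO was diluted twofold serially in SDA over 2.0 × 10−1 to 2.4 × 10−5 mg mL−1. Plates were held at 30 °C and scored visually after 7 days. Run in triplicate with solvent blanks; amphotericin B and fluconazole as references.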
A general note: In broth dilution the organism is exposed to a series of concentrations in liquid medium.

A short description of data set [2]: Water thermodynamic solubility by HPLC. The class given is physicochemical. The conditions noted are these: ultrapure water, 25 °C, thermodynamic from solid.
The conditions of data set [3]: literature value; cited from earlier work.

Usually MIC99 stands for the lowest concentration that inhibits either 99% of growth or 99% of the strains tested, depending on the study. The solubility is the concentration that dissolves in the medium under given conditions. High values mean much dissolved substance, low ones little dissolved substance. On to `COC(=O)[C@H](CO)NC(C)=C1C(=O)C=C2Oc3c(C(C)=O)c(O)c(C)c(O)c3[C@@]2(C)C1=O` [(9bR,15S)-1, Methyl (1-((R)-6-acetyl-7,9-dihydroxy-8,9b-dimethyl-1,3-dioxo-3,9b-dihydrodibenzo[b,d]furan-2(1H)-ylidene)ethyl)-L-serinate], for which, in data set [1], the MIC99 came out at 450 µM (≈ 200 µg/mL). Further, the solubility at 24 h in data set [2] was in the range of 150 to 4700 µM (≈ 66.8 to 2090 µg/mL).
Regarding `CC(=O)c1c(O)c(C)c(O)c2c1OC1=CC(=O)C(=C(C)N[C@@H](CCCNC(=N)N)C(=O)O)C(=O)[C@@]12C` [(9bR,15S)-2, (1-((R)-6-Acetyl-7,9-dihydroxy-8,9b-dimethyl-1,3-dioxo-3,9b-dihydrodibenzo[b,d]furan-2(1H)-ylidene)ethyl)-L-arginine], the MIC99 in data set [1] was determined as 400 µM (≈ 200 µg/mL).
On to `COC(=O)[C@H](CO)NC(C)=C1C(=O)C=C2Oc3c(C(C)=O)c(O)c(C)c(O)c3[C@]2(C)C1=O` [(9bS,15S)-1, Methyl (1-((S)-6-acetyl-7,9-dihydroxy-8,9b-dimethyl-1,3-dioxo-3,9b-dihydrodibenzo[b,d]-furan-2(1H)-ylidene)ethyl)-L-serinate], for which, in data set [1], the MIC99 turned out to be 28 µM (≈ 12.5 µg/mL). This molecule also registered a solubility at 24 h in data set [2] of 150 µM (≈ 66.8 µg/mL).
For `CC(=O)c1c(O)c(C)c(O)c2c1OC1=CC(=O)C(=C(C)N[C@@H](CCCNC(=N)N)C(=O)O)C(=O)[C@]12C` [(9bS,15S)-2, (1-((S)-6-Acetyl-7,9-dihydroxy-8,9b-dimethyl-1,3-dioxo-3,9b-dihydrodibenzo[b,d]furan-2(1H)-ylidene)ethyl)-L-arginine], the MIC99 in data set [1] came to 100 µM (≈ 50.1 µg/mL).
Same read-out and setting: next, `C[C@@H]1[C@H](O)[C@@H](C)/C=C/C=C/C=C/C=C/C=C/C=C/C=C/[C@H](O[C@@H]2O[C@H](C)[C@@H](O)[C@H](N)[C@@H]2O)C[C@@H]2O[C@](O)(C[C@@H](O)C[C@@H](O)[C@H](O)CC[C@@H](O)C[C@@H](O)CC(=O)O[C@H]1C)C[C@H](O)[C@H]2C(=O)O` [AmB, amphotericin B, reference compound]: greater than 400 µM; `OC(Cn1cncn1)(Cn1cncn1)c1ccc(F)cc1F` [FCZ, fluconazole, reference compound]: greater than 200 µM.
As to usnic acid [UA], the “Aqueous solubility at 25 °C” value in data set [3] was <0.3 (lit.)[60] mM.
